In the library only some 2.9% were active in any assay of this set; here they are far more common.
CAL PDZ FP-1: CAL PDZ peptide-binding inhibitors, primary screen, biochemical, fluorescence polarization, Cer-tagged CAL PDZ, HTS; Golgi-associated PDZ and coiled-coil motif-containing protein (Homo sapiens), Q9HD26; purified CAL PDZ, TMR-peptide fluorescence polarization, 1 h; inhibition, % at 20 µM; 330,000 tested, 0.02% active; AID 504414, 2011;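 active = highest replicate inhibition of at least 40%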
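System: tagged CAL PDZ domain. Schedule: 1 h room-temperature incubation prior to read. Signal: fluorescence polarization (mP). Measure: percent inhibition from loss of millipolarization.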
CAL PDZ FP-2: untagged CAL PDZ binding inhibitors, primary screen, biochemical, fluorescence polarization, HTS; AID 602252, 2012; purified CAL PDZ, TMR-peptide fluorescence polarization, 1 h; Golgi-associated PDZ and coiled-coil motif-containing protein (Homo sapiens), Q9HD26; 300,000 tested, 0.92% active; inhibition, % at 24.9 µM;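 active = mean inhibition of at least 30% with at least half of replicates also reaching 30%; inconclusive = no clear call, values can overlap the other calls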
ERAP1 inh: human ERAP1 aminopeptidase inhibitors, primary screen, biochemical, single point, plate reader; Endoplasmic reticulum aminopeptidase 1 (Homo sapiens), Q9NZ08; recombinant ERAP1, Leu-AMC fluorescence, 60 min; inhibition, % at 10.7 µM; 340,000 tested, 0.15% active; AID 652197, 2013;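 active = mean replicate inhibition of at least 30%, or all replicates individually reaching that 30% level; inactive = mean below 30% and not every replicate reaching it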
SIRT5 inh: SIRT5 desuccinylase inhibitors, primary screen, biochemical, fluorescence imaging, single point, set 5. NAD-dependent protein deacylase sirtuin-5, mitochondrial (Homo sapiens), Q9NXA8. Purified SirT5, succinyl-peptide AMC, trypsin-coupled fluorescence. inhibition, % at 15 µM. 330,000 tested, 1.1% active. AID 652115, 2013; in the data active = inhibition above about 15%; inconclusive = no clear call, values can overlap the other calls
Target sequence (Q9NXA8 whole entry, looked up): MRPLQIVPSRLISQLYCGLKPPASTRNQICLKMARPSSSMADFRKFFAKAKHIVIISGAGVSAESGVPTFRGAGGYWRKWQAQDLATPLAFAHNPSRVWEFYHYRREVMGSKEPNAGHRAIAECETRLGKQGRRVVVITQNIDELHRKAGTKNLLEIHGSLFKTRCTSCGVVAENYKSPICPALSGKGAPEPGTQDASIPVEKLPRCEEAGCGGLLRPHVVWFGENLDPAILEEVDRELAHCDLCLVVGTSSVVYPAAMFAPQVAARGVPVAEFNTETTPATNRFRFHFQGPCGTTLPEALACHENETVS
DENV2 CPE rescue: inhibitors of DENV2 cytopathic effect, primary screen, cell-based, plate reader, single concentration | DENV2-infected cells, cytopathic effect rescue | CPE inhibition, % at 9.99 µM | 350,000 tested, 1.7% active | AID 651640, 2012; in the data active = CPE inhibition above about 20%, passing the limit was not always enough; inconclusive = no clear call, values can overlap the other calls; tested in BHK-21 cells
S100A4 inh HTS: inhibitors of S100A4-myosin IIA peptide binding, primary screen, biochemical, fluorescence polarization, TAMRA-MyoIIA peptide | inhibition, % at 10.7 µM | 360,000 tested, 0.14% active;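 active = mean inhibition of at least 70% across replicates, with every replicate also reaching that level; inconclusive = mean inhibition reaches 70% but some replicates fall short; inactive = mean inhibition below 70%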
Target sequence (P26447 whole entry, looked up): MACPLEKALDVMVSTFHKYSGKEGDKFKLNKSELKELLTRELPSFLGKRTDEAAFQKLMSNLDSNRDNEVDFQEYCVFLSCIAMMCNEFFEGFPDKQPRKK
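Compound dosing: one dose per compound; test system: human S100A4 monomer with TAMRA-labelled myosin IIA peptide; probe or stimulus: TAMRA-labelled myosin IIA heavy-chain peptide probe, 5 nM; medium: HEPES buffer with Ca2+, pH 7.2; schedule: 5 min incubation before reading; benchmarks: neutral control DMSO, positive control TFP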
A number is an active result; . = inactive; ? = inconclusive; / = no result shown; ! = repeats disagree.

SMILES	CAL PDZ FP-1	CAL PDZ FP-2	ERAP1 inh	SIRT5 inh	DENV2 CPE rescue	S100A4 inh HTS
O=C(NCc1ccccc1)/C(=C\c1cccc([N+](=O)[O-])c1)NC(=O)c1ccco1	/	/	.	.	46	.
CO[C@H]1CN(C)C(=O)c2ccc(NC(=O)c3ccccc3F)cc2OC[C@H](C)NC[C@@H]1C	/	/	.	.	.	126
C[C@H](CO)N1C[C@H](C)[C@H](CN(C)S(=O)(=O)c2ccc(F)cc2)Oc2c(NC(=O)Nc3cccc4ccccc34)cccc2C1=O	/	/	.	.	.	.
O=C(Nc1ccc2c(c1)[C@@H]1C[C@@H](CC(=O)N3CCOCC3)O[C@@H](CO)[C@@H]1O2)NC1CCCCC1	/	/	.	.	23	.
CCn1c(SCC(=O)Nc2ccc3c(c2)OCO3)nc2c1c(=O)n(C)c(=O)n2C	.	.	/	/	/	/
COc1ccc(NC(=O)N(C)C[C@H]2OCCCC[C@@H](C)Oc3ccc(NC(=O)Cc4ccccc4)cc3C(=O)N([C@H](C)CO)C[C@@H]2C)cc1	/	/	.	19	.	.
COc1cccc(C(=O)Nc2ccc3c(c2)OC[C@H](C)NC[C@H](C)[C@@H](OC)CN(C)C3=O)c1	/	/	.	.	25	.
CC(=O)N(C)C[C@H]1OCc2ccccc2-c2ccccc2C(=O)N([C@@H](C)CO)C[C@@H]1C	/	/	.	.	.	.
CCOC(=O)c1cnc2nc(N3CCOCC3)nn2c1N	.	.	.	.	.	.
COc1ccc(S(=O)(=O)N(C)C[C@@H]2OCCCC[C@H](C)Oc3ccc(NC(=O)Nc4ccc(F)cc4)cc3C(=O)N([C@H](C)CO)C[C@H]2C)cc1	/	/	.	17	.	.
Cc1noc(C)c1NC(=O)N[C@H]1CC[C@@H](CC(=O)Nc2ccccc2)O[C@@H]1CO	/	/	.	.	.	.
C[C@@H]1CN([C@H](C)CO)C(=O)Cc2cc(NC(=O)Nc3ccccc3)ccc2O[C@@H]1CN(C)Cc1ccc(Cl)c(Cl)c1	/	/	.	.	.	.
C[C@@H]1CN([C@@H](C)CO)C(=O)c2cccc(NC(=O)C3CCCCC3)c2O[C@@H]1CN(C)C(=O)Nc1ccc(C(F)(F)F)cc1	/	/	.	.	.	.
C[C@@H]1CN([C@@H](C)CO)C(=O)c2cc(C#CC3CCCCC3)cnc2O[C@H]1CN(C)C(=O)Nc1ccccc1	/	/	/	.	.	.
COc1cccc(C(=O)Nc2ccc3c(c2)C(=O)N(C)C[C@@H](OC)[C@@H](C)CN[C@@H](C)CO3)c1	/	/	.	.	.	.
CC(=O)c1cccc(NC(=O)c2cccc3ccccc23)c1	.	52	.	.	.	.
O=C(C[C@H]1C[C@H]2c3cc(NC(=O)c4cccnc4)ccc3O[C@H]2[C@@H](CO)O1)NC1CCCCC1	/	/	.	.	.	.
COc1ccc(C(C)=O)cc1Cn1c(C)c(C(=O)NCCC#N)sc1=O	/	/	/	/	71	.
CSc1ncc(C(=O)Nc2ccccc2F)c(-c2ccccc2)n1	.	.	.	.	.	.
Cc1ccc2c(nc3s/c(=C\c4ccc(-c5ccccc5C(=O)O)o4)c(=O)n32)c1C	.	.	.	.	.	85
CC(Sc1nc2ccccc2s1)C(=O)NCc1ccc2c(c1)OCO2 (centres undefined)	.	.	.	.	/	.
Cc1oc(-c2cccs2)nc1CN1CCN(C2CCCC2)C(CCO)C1 (centres undefined)	.	.	.	.	.	.
CC(=O)N(C)C[C@H]1Oc2ncc(C#CC(C)(C)O)cc2C(=O)N([C@@H](C)CO)C[C@@H]1C	/	/	.	.	30	.
C[C@@H]1CN([C@H](C)CO)C(=O)c2cc(NS(=O)(=O)c3ccc(F)cc3)ccc2O[C@@H](C)CCCCO[C@H]1CN(C)Cc1ccncc1	/	/	.	.	50.6	.
C[C@H](CO)N1C[C@H](C)[C@@H](CN(C)C(=O)Nc2ccc3c(c2)OCO3)Oc2ccc(NS(C)(=O)=O)cc2CC1=O	/	/	.	.	31	.
SMILES	CAL PDZ FP-1	CAL PDZ FP-2	ERAP1 inh	SIRT5 inh	DENV2 CPE rescue	S100A4 inh HTS
C=CCOC(=O)[C@@H]1[C@H]2C(=O)O[C@H](c3ccccc3)[C@H](c3ccccc3)N2[C@H](c2ccc(OCCOC(=O)[C@@H]3C[C@@H]4C(=O)N[C@@H](Cc5ccccc5)C(=O)N4[C@@H]3c3ccc(O)cc3)cc2)[C@@]12C(=O)Nc1ccc(I)cc12	/	/	.	19	.	.
O=C(O)C[C@@H]1C[C@@H]2c3cc(NC(=O)Cc4ccncc4)ccc3O[C@@H]2[C@H](CO)O1	/	/	.	.	.	.
C[C@@H]1CN([C@@H](C)CO)S(=O)(=O)c2ccc(C3=CCCC3)cc2O[C@@H]1CN(C)C(=O)C1CCC1	/	/	.	.	.	.
C[C@H]1CN([C@@H](C)CO)C(=O)c2cc(C#CC3CC3)cnc2O[C@@H]1CN(C)S(C)(=O)=O	/	/	.	.	.	.
C/C(=N\NC(=O)c1ccccc1O)c1ccc(NC(=O)c2ccccc2)cc1	.	.	.	.	116.5	.
COc1ccc(S(=O)(=O)N(C)C[C@@H]2Oc3ccc(N(C)C)cc3CC(=O)N([C@@H](C)CO)C[C@@H]2C)cc1	/	/	.	.	.	.
C[C@H](CO)N1C[C@H](C)[C@@H](CN(C)C(=O)Nc2ccccc2)Oc2c(NC(=O)c3ccncc3)cccc2C1=O	.	.	.	.	42!	.
NS(=O)(=O)c1ccc(CCNC(=O)C2CCCN2C(=O)c2cccs2)cc1 (centres undefined)	/	/	.	.	95	.
O=C(Nc1cccc(F)c1)N1CC(=O)N2[C@H](C1)[C@@H](c1ccc(-c3cccc(F)c3)cc1)[C@@H]2CO	/	/	.	16	.	.
COc1ccc(C2CC(=O)C(C=NCCO)=C(O)C2)cc1 (centres undefined)	.	.	.	23.2	.	.
C[C@@H]1CN([C@H](C)CO)S(=O)(=O)c2ccc(C3=CCCCC3)cc2O[C@H]1CN(C)C(=O)C1CC1	/	/	.	.	.	.
Cc1ccc(C)c(OCCCCN2CCCCC2)c1	.	.	.	/	55	.
CC1CCN(CCOc2ccc(OCc3ccccc3)cc2)CC1	.	.	.	/	35.6	.
Cc1noc(C)c1CSCC(=O)Nc1ccccc1N1CCCC1	.	/	.	16	.	.
